Source: PubChem (several laboratories)
Rev-RRE block: disrupts HIV-1 Rev binding to RRE RNA; AID 704; Rev peptide-RRE RNA binding, FRET; 97,000 compounds, 0.79% hits; inhibition, % at 8 µM;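 active = inhibition above the screen-wide mean plus 3 SD, cut at about 35% in these data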
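System: Cy5-labelled duplex RRE RNA binding fluorescein-labelled HIV Rev peptide; Signal: fluorescein-to-Cy5 FRET, 480 nm excitation; Also added: labelled Rev peptide; Compound: one concentration, 8 µM nominal; Buffer or medium: HEPES pH 7.5 salt buffer with EDTA; Read-out: % inhibition of FRET ratio versus controls; Schedule: 5 min preincubation and 15 min binding, 25 °C.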
IL1B cytotox: toxic to HUVEC cells under IL-1B stimulation | HUVEC cell count loss, Hoechst imaging, IL-1B stimulated | cell count reduction, % at 2 µM | 94,000 compounds, 0.41% hits;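 active = cell count reduction more than 3 SD above the screen-wide mean, cut at about 70% in these data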
IL1B NFkB inh: blocks IL-1B driven NFkB nuclear translocation in HUVEC cells | 94,000 compounds, 0.43% hits | inhibition, % at 2 µM | HUVEC IL-1B NFkB p65 nuclear translocation imaging | AID 796;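 active = inhibition above about 30% together with a positive call from visual inspection of the well image, limit read from the data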;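 also: nuclear over cytoplasmic p65 intensity ratio measured by imaging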
Measles CPE: protection of cells from measles virus; Measles virus-infected cells, CPE protection, absorbance; protection (pct of control), % at 4 µM; 140,000 compounds, 1.5% hits; in the data active = protection mostly above about 24%, no sharp cut-off; inactive = mostly below about 26%
FAK blocker: blocks human focal adhesion kinase activity. Q05397. biochemical FAK kinase activity assay. inhibition, %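 (tested at 7 µM)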. 97,000 compounds, 0.84% hits; in the data active = inhibition above about 19%
NFkB transloc pot: enhances IL-1B driven NFkB nuclear translocation; HUVEC IL-1B NFkB p65 nuclear translocation imaging; activation, % at 2 µM; 94,000 compounds, 0.3% hits;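 active = activation above 40%, about the mean plus 3 SD, also judged a hit on visual image review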;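 also: percent activation is computed from the nuclear over cytoplasmic p65 intensity ratio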
A number is an active result. Most compounds without a hit are left out; they make up all but 3.3% or so of the library.

For COc1ccccc1NC(=O)C1CCCN(c2nc(C)cc(C)n2)C1 (stereo not given) the results were Rev-RRE block inactive, IL1B cytotox inactive, IL1B NFkB inh inactive, Measles CPE 33.3, FAK blocker inactive and NFkB transloc pot inactive.
For Cc1ccc(C)c2nc3sc(C(=O)N4CCCc5ccccc54)c(N)c3cc12 the results were Rev-RRE block 62, IL1B cytotox inactive, IL1B NFkB inh inactive, Measles CPE inactive, FAK blocker inactive and NFkB transloc pot inactive.
O=C(Nc1ccc(Cl)cc1)c1cc(S(=O)(=O)N2CCOCC2)cs1 was read as Rev-RRE block inactive, IL1B cytotox inactive, IL1B NFkB inh inactive, Measles CPE 78.3, FAK blocker inactive and NFkB transloc pot inactive.
CCN1CC=C2C(C#N)=C(N)C(C#N)(C#N)[C@H](c3cccc(OC)c3OC)[C@H]2C1 was read as Rev-RRE block 65, IL1B cytotox inactive, IL1B NFkB inh inactive, Measles CPE inactive, FAK blocker inactive and NFkB transloc pot inactive.
COc1ccccc1NC(=O)NC(=O)N(C(C)C)S(C)(=O)=O was read as Rev-RRE block inactive, IL1B cytotox inactive, IL1B NFkB inh inactive, Measles CPE inactive, FAK blocker inactive and NFkB transloc pot inactive.
For CC1=Nc2ccccc2/C1=C/c1sc(=N)n(-c2nccs2)c1O the results were Rev-RRE block 62, Measles CPE inactive and FAK blocker inactive.
`CC(C)OCCCNC(=O)CN1C(=O)/C(=C/c2ccccc2)Sc2ccccc21` gave Measles CPE inactive.
`CCOC(=O)c1c(NC(=O)C2CCCO2)sc(C(=O)OC(C)(C)C)c1C` (stereo not given) gave Rev-RRE block inactive, IL1B cytotox inactive, IL1B NFkB inh 99, Measles CPE inactive, FAK blocker inactive and NFkB transloc pot inactive.
COc1ccc(OC)c(-n2c(-c3ccc(C)cc3)n[nH]c2=S)c1 was read as Rev-RRE block inactive, IL1B cytotox 88, IL1B NFkB inh inactive, Measles CPE inactive, FAK blocker inactive and NFkB transloc pot inactive.
For CC(=O)Nc1nc2n(n1)C(c1ccccc1)C=C(c1ccccc1)N2 (stereo not given) the results were Rev-RRE block inactive, IL1B cytotox inactive, IL1B NFkB inh inactive, Measles CPE inactive, FAK blocker inactive and NFkB transloc pot inactive.
CN(C)c1ccc(N/C=C/C(=O)C(C)(C)C)cc1 was read as Rev-RRE block inactive, IL1B cytotox inactive, IL1B NFkB inh inactive, Measles CPE 53, FAK blocker inactive and NFkB transloc pot inactive.
Cc1ccc(NC(=S)NNC(=O)c2c(Cl)c(C)nn2C)cc1 was read as Measles CPE inactive.
CC(=O)OC(C#CCN1CCOCC1)c1ccccc1 (stereo not given) was read as Rev-RRE block inactive, IL1B cytotox inactive, IL1B NFkB inh inactive, Measles CPE 46, FAK blocker inactive and NFkB transloc pot inactive.
For Cc1ccc(N=C2S/C(=C\c3cn(CC(=O)O)c4ccccc34)C(=O)N2C)cc1 the results were Measles CPE inactive.
`COC(=O)c1ccccc1NC(=O)/C=N/O` gave Rev-RRE block inactive, IL1B cytotox inactive, IL1B NFkB inh inactive, Measles CPE 44, FAK blocker inactive and NFkB transloc pot inactive.
Screening COc1cc(NC(=O)c2ccc(S(=O)(=O)N(C)C)cc2)cc(OC)c1OC returned Rev-RRE block inactive, IL1B cytotox inactive, IL1B NFkB inh inactive, Measles CPE inactive, FAK blocker inactive and NFkB transloc pot inactive.
O=C(CSc1ccccc1)NCc1cccnc1 was read as Rev-RRE block inactive, IL1B cytotox inactive, IL1B NFkB inh inactive, Measles CPE 40, FAK blocker inactive and NFkB transloc pot inactive.
CCC(C)N=C1SCC(C)(/C=N/O)S1 (stereo not given) was read as Rev-RRE block inactive, IL1B cytotox inactive, IL1B NFkB inh inactive, Measles CPE inactive, FAK blocker inactive and NFkB transloc pot inactive.
For CCCNC(=O)CC1Sc2ccccc2NC1=O (stereo not given) the results were Rev-RRE block inactive, IL1B cytotox inactive, IL1B NFkB inh inactive, Measles CPE inactive, FAK blocker inactive and NFkB transloc pot 43.
For CCOC(=O)C(=CNc1cccc(C)c1C)C(=O)OCC the results were Rev-RRE block inactive, IL1B cytotox inactive, IL1B NFkB inh inactive, Measles CPE inactive, FAK blocker inactive and NFkB transloc pot inactive.
For O=[N+]([O-])c1cc(-c2ncccn2)cs1 the results were Measles CPE inactive.
`COc1ccc(NS(=O)(=O)c2ccc(NS(C)(=O)=O)cc2)cc1` gave Rev-RRE block inactive, IL1B cytotox inactive, IL1B NFkB inh inactive, Measles CPE inactive, FAK blocker inactive and NFkB transloc pot inactive.
CCc1ccc2nc3sc(C(=O)N4CCc5ccccc54)c(N)c3cc2c1 was read as Measles CPE inactive.
COc1coc(C(O)C[N+](=O)[O-])cc1=O (stereo not given) was read as Measles CPE inactive.
Screening CS(=O)(=O)N(Cc1ccccc1)c1ccc(C(=O)NC2CCCCC2O)cc1 (stereo not given) returned Rev-RRE block inactive, IL1B cytotox inactive, IL1B NFkB inh inactive, Measles CPE inactive, FAK blocker inactive and NFkB transloc pot inactive.
Clc1ccc(OCc2nc(-c3ccccn3)no2)c(Br)c1 was read as Rev-RRE block inactive, IL1B cytotox inactive, IL1B NFkB inh 36, Measles CPE inactive, FAK blocker inactive and NFkB transloc pot inactive.
O=C(c1csc2ccccc12)N1CCN(c2ccc(Cl)c(Cl)c2)CC1 was read as Rev-RRE block inactive, IL1B cytotox inactive, IL1B NFkB inh 62, Measles CPE inactive, FAK blocker inactive and NFkB transloc pot inactive.
For COc1ccccc1C1C=C(c2ccc(Cl)cc2)Nc2nc(NS(C)(=O)=O)nn21 (stereo not given) the results were Rev-RRE block inactive, IL1B cytotox inactive, IL1B NFkB inh inactive, Measles CPE inactive, FAK blocker inactive and NFkB transloc pot inactive.
For O=C(O)c1ccccc1C(=O)NCc1cccnc1 the results were Rev-RRE block inactive, IL1B cytotox inactive, IL1B NFkB inh inactive, Measles CPE 32, FAK blocker inactive and NFkB transloc pot inactive.
`c1ccc(Cc2nnc3sc(-c4ccccn4)nn23)cc1` gave Rev-RRE block inactive, IL1B cytotox inactive, IL1B NFkB inh inactive, Measles CPE 62, FAK blocker inactive and NFkB transloc pot inactive.
`Cc1ccc(C(=O)Nc2ccc3nc(C)sc3c2)s1` gave Rev-RRE block inactive, IL1B cytotox inactive, IL1B NFkB inh inactive, Measles CPE 60, FAK blocker inactive and NFkB transloc pot inactive.
CCOC(=O)Nc1oc2ccccc2c(=O)c1C was read as Rev-RRE block inactive, IL1B cytotox inactive, IL1B NFkB inh 36, Measles CPE inactive, FAK blocker inactive and NFkB transloc pot inactive.
